Results pooled from the literature.
Each line is one published result; the experiments were not run side by side. pEC50: −log10 of the molar value.
Organism: Plasmodium falciparum
Read-out: parasite growth

Structure (SMILES) | assay | test system | setting | pEC50
O=C1C(O)=C([C@H]2CC[C@H](c3ccc(Cl)cc3)CC2)C(=O)c2ccccc21 | SYBR Green | D6 | 72 h, blood stage | > 9.60
Cc1cc(NC2Cc3cc(F)c(F)cc3C2)n2nc(C(C)(F)F)nc2n1 | – | K1 | drug-resistant strain, blood stage | 7.31
COc1ccc(-n2ccnc2SCC(=O)Nc2cccc(C(F)(F)F)c2)c(OC)c1 | SYBR Green | 3D7 | – | 7.05
COc1cc2[nH]c(C)c(-c3ccc(Oc4ccc(OC(F)(F)F)cc4)cc3)c(=O)c2cc1Cl | SYBR Green | TM90 | 72 h, drug-resistant strain, blood stage | 9.00
Cc1c2oc3c(C)ccc(C(=O)N[C@@H]4C(=O)N[C@H](C(C)C)C(=O)N5CCC[C@H]5C(=O)N(C)CC(=O)N(C)[C@@H](C(C)C)C(=O)O[C@@H]4C)c3nc-2c(C(=O)N[C@@H]2C(=O)N[C@H](C(C)C)C(=O)N3CCC[C@H]3C(=O)N(C)CC(=O)N(C)[C@@H](C(C)C)C(=O)O[C@@H]2C)c(N)c1=O | SYBR Green | 3D7 | blood stage | 6.00
OC(c1cc(C(F)(F)F)nc2c(C(F)(F)F)cccc12)C1CCCCN1 (stereo not drawn) | SYBR Green | 3D7 | – | 7.69
CN1CCN(S(=O)(=O)c2ccc(-c3ccc4ncnc(Nc5ccc(OCc6cccc(F)c6)c(Cl)c5)c4c3)cc2)CC1 | SYBR Green | W2 | drug-resistant strain, blood stage | 7.36
Cc1cc(N[C@H]2CCc3ccc(Cl)cc3C2)n2nc(C(C)(F)F)nc2n1 | – | K1 | drug-resistant strain, blood stage | 8.77
CN1CCCN(S(=O)(=O)c2ccc(-c3ccc4ncnc(Nc5ccc(OCc6cccc(F)c6)c(Cl)c5)c4c3)cc2)CC1 | SYBR Green | W2 | drug-resistant strain, blood stage | 7.28
Cc1noc(-c2cccs2)c1C(=O)NCCc1cccc(Cl)c1 | SYBR Green | 3D7 | – | 6.50
CCN(CC)CCCC(C)Nc1ccnc2cc(Cl)ccc12 (stereo not drawn) | SYBR Green | TM90 | 72 h, drug-resistant strain, blood stage | 7.05
COc1cc2[nH]c(C)c(-c3ccccc3)c(=O)c2cc1Cl | – | W2 | drug-resistant strain, blood stage | 7.58
